This is an account of results in ChEMBL document CHEMBL1129996, “1-Aryl-3,5-dihydro-4H-2,3-benzodiazepin-4-ones: novel AMPA receptor antagonists” (J Med Chem, 1997).

Series [1] in a line: Motor toxicity in 50% of mice on locomotion assessed by Rotarod test following 30 min ip administration. In kind it is organism-based. The settings on record: mouse, in vivo. In outline:
(§1)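 Male Swiss mice (20-26 g, 48-54 days), groups of 10, trained on rotarod (3 cm, 8 rpm); tested 30 min after ip dosing. Impairment = failure to stay on for 2 min; TD50 (95% confidence limits) by Litchfield-Wilcoxon.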
In general terms: The rotarod test checks motor coordination on a turning rod.

Series [2] can be described thus: Relative lipophilicity of compound. Type of series: physicochemical. The settings on record: reversed-phase TLC, acetone/water 2:1. In outline: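 Reversed-phase TLC type lipophilicity: plates dried 105 °C 1 h, mobile phase acetone:water 2:1, 1 µL of 3 mg/mL CHCl3 solution spotted; five runs with varied positions, mean Rf converted as Rm = log[(1/Rf) - 1].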
For series [3], the system named is Mus musculus. Kind of series: Anticonvulsant activity against clonic phase of the audiogenic seizures in DBA / 2 mice 30 min after ip administration at a dose range 10-120 uM/kg. In kind it is functional. The conditions noted are these: 0.5 h. The procedure, abridged:
(§2)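 Groups of 10 DBA/2 mice of either sex; drug ip (0.1 mL/10 g) as fresh solution in 50% DMSO/50% saline, 30 min before auditory stimulation (12-16 kHz, 109 dB, 60 s or until tonic extension) under perspex dome after 60 s habituation. Latency and incidence of wild running, clonic and tonic phases scored; ED50 (95% confidence limits) by Litchfield-Wilcoxon.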

Series [4] deals with Mus musculus. The series can be described thus: Anticonvulsant activity against tonic phase of the audiogenic seizures in DBA / 2 mice 30 min after ip administration at a dose range 10-120 uM/kg. In kind it is functional. The conditions noted are these: 0.5 h. The procedure, abridged:
as §2

The species named for series [5] is Mus musculus. The series can be described thus: Audiogenic seizures after concomitant treatment with Flumazenil (24.72 uM) in DBA / 2 mice clonic phase. Type of series: functional.
The test system of series [6] is Mus musculus. Kind of series: Audiogenic seizures after pretreatment with Aniracetam in DBA / 2 mice tonic phase at a dose range of 33-300 uM/kg. Type of series: functional. In outline: (§3)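 DBA/2 mice pretreated with aniracetam 50 nmol icv 60 min before auditory testing, with ip 2,3-benzodiazepine; audiogenic clonic and tonic phases scored; ED50 by Litchfield-Wilcoxon.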

In series [7] the test system is Mus musculus. Kind of series: Anticonvulsant activity against tonic phase of the audiogenic seizures in DBA / 2 mice 30 min after ip administration at a dose range 10-100 uM/kg. Type of series: functional. The settings on record: 0.5 h. The procedure, abridged: as §2
The species entered for series [8] is Mus musculus. Kind of series: Audiogenic seizures after concomitant treatment with Flumazenil (24.72 uM) in DBA / 2 mice tonic phase. In kind it is functional.
For series [9], the species on record is Mus musculus. Kind of series: Audiogenic seizures after concomitant treatment with Flumazenil (8.24 uM) in DBA / 2 mice clonic phase. In kind it is functional.
Series [10] has as its system Mus musculus. Kind of series: Anticonvulsant activity against the clonic seizures induced by icv injection of AMPA in DBA / 2 mice at a dose range of 10-200 uM/kg. Type of series: functional. The conditions noted are these: central.
In series [11] the test system is Mus musculus. Kind of series: Anticonvulsant activity against the tonic seizures induced by icv injection of AMPA in DBA / 2 mice at a dose range of 10-200 uM/kg. The conditions noted are these: central. In kind it is functional.
In series [12] the test system is Mus musculus. Kind of series: Anticonvulsant activity against the maximal electroshock in Swiss mice after 45 minutes pretreatment at a dose range 10-100 uM/kg. Type of series: functional. The procedure, abridged: (§4)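 Swiss mice dosed ip in 50% DMSO/50% saline 45 min before ear-clip electroshock (50 mA, 20 ms pulses, 35 Hz, 400 ms). Protection = abolition of tonic hindlimb extension. Usually 4-5 doses with 8-10 mice each; ED50 (95% confidence limits) by Litchfield-Wilcoxon.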
(In general: The maximal electroshock test induces tonic seizures with an electrical stimulus.)

For series [13], the system named is Mus musculus. Kind of series: Audiogenic seizures after pretreatment with Aniracetam in DBA / 2 mice clonic phase at a dose range of 33-300 uM/kg. Type of series: functional. The procedure, abridged: as §3
Series [14] in a line: Therapeutic index it is the ratio between TD50 and ED50 (from the clonic phase of the audiogenic seizures). The conditions noted are these: read-out: TI. In outline:
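Therapeutic index computed as rotarod TD50 divided by ED50 for the clonic phase of audiogenic seizures in DBA/2 mice.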

Series [15] is filed under the species Mus musculus. The series can be described thus: Audiogenic seizures after concomitant treatment with Flumazenil (8.24 uM) in DBA / 2 mice tonic phase. In kind it is functional.
For series [16], the system named is Mus musculus. Kind of series: Pentylenetetrazole-induced seizures in Swiss mice after 45 min pretreatment at a dose range 10-100 uM/kg. Type of series: functional. In outline: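 Male Swiss mice (20-26 g), compound ip in 50% DMSO/50% saline 45 min before sc pentylenetetrazole at CD97 (85 mg/kg), then observed 30 min. Protection is absence of clonic spasms lasting at least 5 s. Typically 4-5 doses, 8-10 mice per dose. ED50 with 95% confidence limits by Litchfield and Wilcoxon.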

In series [17] the test system is Mus musculus. Kind of series: Pentylenetetrazole-induced seizures in Swiss mice after 45 min pretreatment at a dose range 10-150 uM/kg. In kind it is functional.
Series [18] deals with Mus musculus. The series can be described thus: Anticonvulsant activity against the maximal electroshock in Swiss mice after 45 minutes pretreatment at a dose range 10-150 uM/kg. In kind it is functional. The procedure, abridged:
as §4

Series [19] relates to Mus musculus. The series can be described thus: Anticonvulsant activity against tonic phase of the audiogenic seizures in DBA / 2 mice 30 min after ip administration at a dose range 10-66 uM/kg. In kind it is functional. The conditions noted are these: 0.5 h. In outline: as §2
Series [20] concerns Mus musculus. Kind of series: Anticonvulsant activity against clonic phase of the audiogenic seizures in DBA / 2 mice 30 min after ip administration at a dose range 10-66 uM/kg. In kind it is functional. The settings on record: 0.5 h. The procedure, abridged: as §2
The species named for series [21] is Mus musculus. The series can be described thus: Pentylenetetrazole-induced seizures in Swiss mice after 45 min pretreatment at a dose range 10-150 uM / kg (95% confidence limits). Type of series: functional.
The nature of series [22]: Motor toxicity in 50% of mice on locomotion assessed by Rotarod test following 30 min ip administration (95% confidence limits). Type of series: organism-based. The conditions noted are these: mouse, in vivo. In outline: as §1
Series [23] deals with Mus musculus. The series can be described thus: Anticonvulsant activity against tonic phase of the audiogenic seizures in DBA / 2 mice 30 min after ip administration at a dose range 33-200 uM/kg. The settings on record: 0.5 h. Type of series: functional. The procedure, abridged: as §2
The test system of series [24] is Mus musculus. The series can be described thus: Pentylenetetrazole-induced seizures in Swiss mice after 45 min pretreatment at a dose range 33-200 uM/kg. Type of series: functional.
The test system of series [25] is Mus musculus. The series can be described thus: Anticonvulsant activity against the maximal electroshock in Swiss mice after 45 minutes pretreatment at a dose range 33-200 uM/kg. In kind it is functional. In outline: as §4
Series [26] concerns Mus musculus. The series can be described thus: Anticonvulsant activity against clonic phase of the audiogenic seizures in DBA / 2 mice 30 min after ip administration at a dose range 33-200 uM/kg. In kind it is functional. The settings on record: 0.5 h. In outline:
as §2

Structures are written as SMILES. Several values for one entry are separate records, joined by “and”; a condition that tells them apart may be missing. Equal values may be shown once. A value given as a limit tells only on which side of the number the result lay.

By TD50 is commonly meant the 50% point of the dose-response relation for the toxic effect studied. Low readings indicate greater toxicity, high ones lower toxicity. The term ED50 denotes the dose at which the effect has come halfway, by size or by number of responders. In turn, `COc1cc2c(cc1OC)C(c1ccc(C#N)cc1)=NN(C)C(=O)C2` returned a TD50 at 0.5 h in [1] above 150 µmol/kg. The Rm in [2] is -0.031. In addition, the ED50 is > 120 µmol/kg and > 44 mg/kg in the series on Mus musculus [3]; > 120 µmol/kg and > 44 mg/kg in the series on Mus musculus [4].

Take `COc1cc2c(cc1OC)C(c1ccccc1)=NNC(=O)C2`: in [1], the TD50 at 0.5 h turned out to be 142 µmol/kg. The ED50 in the series filed under Mus musculus [5] was 50.9 µmol/kg; with Mus musculus [6] it was 157 µmol/kg; with Mus musculus [7], 31.8 µmol/kg and 9.41 mg/kg; in the series filed under Mus musculus [8], 41.3 µmol/kg; in the series filed under Mus musculus [9], 38.2 µmol/kg; with Mus musculus [10] it was 66 µmol/kg. Besides, the ED50 worked out at 42.6 µmol/kg with Mus musculus [11]; 35.8 µmol/kg in the series on Mus musculus [12]; 215 µmol/kg in the series on Mus musculus [13]; 35.8 µmol/kg in the series listed under Mus musculus [15]; 68.2 µmol/kg with Mus musculus [16]. In addition, the Rm in series [2] is -0.012. For the same compound, the therapeutic index (TD50/ED50) in [14] was determined as 4.2.

Turning to `COc1cc2c(cc1OC)C(c1ccc(C#N)cc1)=NNC(=O)C2`, the TD50 at 0.5 h in series [1] was above 150 µmol/kg. Also, the ED50 was above 150 µmol/kg in the series on Mus musculus [17]; > 120 µmol/kg and > 44 mg/kg with Mus musculus [3]; above 150 µmol/kg in the series on Mus musculus [18]; > 120 µmol/kg and > 44 mg/kg with Mus musculus [4]. Also, the Rm in series [2] is given as -0.218.

For the compound `COc1cc2c(cc1OC)C(c1cccc(N)c1)=NN(C)C(=O)C2`, the ED50 in the series with Mus musculus [19] is 30.6 µmol/kg and 9.94 mg/kg; in the series with Mus musculus [20] it was 36.8 µmol/kg and 11.9 mg/kg. In [2], the Rm is -0.327.

On to `COc1cc2c(cc1OC)C(c1ccc([N+](=O)[O-])cc1)=NNC(=O)C2`, for which the ED50 in the series filed under Mus musculus [21] is above 150 µmol/kg; with Mus musculus [3], > 120 µmol/kg and > 44 mg/kg; in the series on Mus musculus [18] it was above 150 µmol/kg; in the series with Mus musculus [4], > 120 µmol/kg and > 44 mg/kg. In series [2], this compound registered a Rm of -0.096. This compound also gave a TD50 at 0.5 h in series [22] above 150 µmol/kg.

As for `COc1cc2c(cc1OC)C(c1ccc([N+](=O)[O-])cc1)=NN(C)C(=O)C2`, the TD50 at 0.5 h in series [1] is above 150 µmol/kg. Also, the ED50 with Mus musculus [17] is above 150 µmol/kg; with Mus musculus [3], > 120 µmol/kg and > 44 mg/kg; with Mus musculus [18], above 150 µmol/kg; with Mus musculus [4], > 120 µmol/kg and > 44 mg/kg. Further, the Rm in [2] stood at 0.11.

The compound `COc1ccc2c(c1)CC(=O)NN=C2c1ccccc1` showed a TD50 at 0.5 h in [1] of 197 µmol/kg. Moreover, the Rm in series [2] is -0.052. Also, the ED50 in the series on Mus musculus [23] was 64.8 µmol/kg and 17.2 mg/kg; in the series on Mus musculus [24] it was 98.2 µmol/kg; in the series on Mus musculus [25], 73.4 µmol/kg; with Mus musculus [26], 75.5 µmol/kg and 20 mg/kg. In [14], the therapeutic index (TD50/ED50) is 2.6.

Regarding `COc1cc2c(cc1OC)C(c1cccc([N+](=O)[O-])c1)=NNC(=O)C2`, the TD50 at 0.5 h in series [1] is above 150 µmol/kg. For the same compound, the ED50 in the series with Mus musculus [17] was above 150 µmol/kg; in the series with Mus musculus [3], > 120 µmol/kg and > 44 mg/kg; in the series on Mus musculus [18], above 150 µmol/kg; with Mus musculus [4], > 120 µmol/kg and > 44 mg/kg. The compound further showed a Rm in [2] of -0.14.

The compound `COc1cc2c(cc1OC)C(c1ccc(C#N)cc1)=NN(C(C)=O)C(=O)C2` registered a TD50 at 0.5 h in series [1] above 150 µmol/kg. Besides, the Rm in series [2] is on record as -0.065. Also, the ED50 with Mus musculus [3] was > 120 µmol/kg and > 44 mg/kg; in the series with Mus musculus [4], > 120 µmol/kg and > 44 mg/kg.
